This note sets out measurements from ChEMBL document CHEMBL2040798, “One-pot synthesis of novel isoindoline-1,3-dione derivatives bearing 1,2,4-triazole moiety and their preliminary biological evaluation” (Eur J Med Chem, 2012).

A short description of assay [1]: Cytotoxicity against human PC3M cells after 48 hrs by MTT assay. The note with it: PC-3M. It is filed as functional, cell-based. Put shortly:
(§1)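 MTT assay. Cells kept in DMEM with 10% FBS. HepG2 seeded at 1 × 10^4 cells/well; A549, PC-3M and MKN45 at 1.6 × 10^4 cells/well. Attachment 24 h at 37 °C. Compounds diluted in medium from 10 mM DMSO stocks; 0.1% DMSO served as negative control. Exposure 48 h at 37 °C, then MTT for 3 h. Formazan dissolved in DMSO and read at 570 nm. IC50 from a concentration series; mean of three independent experiments.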
In general terms: Tetrazolium dyes change colour on reduction, which living cells bring about.

The next assay has as its system Pyricularia grisea. Nature of the assay: Growth inhibition of Phyricularia oryzae Cav. at 150 mg/mL after 48 hrs by mycelium growth rate method. The arrangement: dose or concentration left out as unconfirmed. It is filed as functional. The settings on record: read-out: GI.
For a further assay, the system named is MKN-45. Nature of the assay: Cytotoxicity against human MKN45 cells after 48 hrs by MTT assay. The class given is functional, cell-based. The settings on record: MKN-45, 48 h. Put shortly: as §1
For another assay, the system named is HepG2. Nature of the assay: Cytotoxicity against human HepG2 cells after 48 hrs by MTT assay. The class given is functional, cell-based. The settings on record: HepG2, 48 h. In short, it runs like this: as §1
For a further assay, the system named is A549. Nature of the assay: Cytotoxicity against human A549 cells after 48 hrs by MTT assay. It is filed as functional, cell-based. The settings on record: A549, 48 h. In short, it runs like this: as §1

Usually IC50 stands for the concentration at which inhibition is half-maximal. As for `Cc1ccc(C(=O)CSc2nnc(C)n2N2C(=O)c3ccccc3C2=O)cc1`, the IC50 (in assay [1]; in the assay on MKN-45; with HepG2; with A549) was greater than 200 µM in each case. Moreover, the inhibition of growth with Pyricularia grisea was no less than 50%.
For `COc1ccc(C(=O)CSc2nnc(-c3cc(OC)c(OC)c(OC)c3)n2N2C(=O)c3ccccc3C2=O)cc1`, the IC50 in assay [1] was 32.8 µM; with MKN-45 it was 37.2 µM; with HepG2 it was 28.7 µM; in the assay with A549, 30 µM. In the assay with Pyricularia grisea, the inhibition of growth is less than 50%.
The like results for `Cc1nnc(SCc2ccccc2)n1N1C(=O)c2ccccc2C1=O` were, in that order, greater than 200 µM, greater than 200 µM, greater than 200 µM, greater than 200 µM and less than 50%.
For `C#CCSc1nnc(CCC)n1N1C(=O)c2ccccc2C1=O`, the 50% inhibitory concentration (IC50) (in assay [1]; with MKN-45; in the assay on HepG2; with A549) was greater than 200 µM each time. Moreover, the inhibition of growth in the assay on Pyricularia grisea was less than 50%.
For `COc1cc(-c2nnc(SCC(=O)c3ccc(Br)cc3)n2N2C(=O)c3ccccc3C2=O)cc(OC)c1OC`, the IC50 in assay [1] is 22.6 µM; in the assay on MKN-45 it was 22.3 µM; in the assay on HepG2, 27.7 µM; with A549 it was 16.1 µM. For the same molecule, in the assay on Pyricularia grisea, the inhibition of growth was no less than 60%.
On to `COc1cc(-c2nnc(SCc3ccccc3)n2N2C(=O)c3ccccc3C2=O)cc(OC)c1OC`, for which the half-inhibitory concentration (IC50) (in assay [1]; in the assay with MKN-45; with HepG2; in the assay on A549) was greater than 200 µM throughout. For the same molecule, the inhibition of growth with Pyricularia grisea is less than 50%.
Consider `COc1cc(-c2nnc(SC)n2N2C(=O)c3ccccc3C2=O)cc(OC)c1OC`, for which the IC50 (in assay [1]; in the assay with MKN-45; in the assay with HepG2; in the assay on A549) was greater than 200 µM each time. The inhibition of growth with Pyricularia grisea was no less than 50%.
As for `C#CCSc1nnc(CC)n1N1C(=O)c2ccccc2C1=O`, the IC50 (in assay [1]; in the assay with MKN-45; with HepG2; in the assay with A549) was greater than 200 µM in each case. Also, the inhibition of growth in the assay with Pyricularia grisea was no less than 60%.
As for `CCOC(=O)CSc1nnc(-c2cc(OC)c(OC)c(OC)c2)n1N1C(=O)c2ccccc2C1=O`, the half-maximal inhibitory concentration (IC50) (in assay [1]; in the assay with MKN-45; in the assay with HepG2; with A549) was greater than 200 µM in each case. Also, the inhibition of growth in the assay with Pyricularia grisea was less than 50%.
For `CSc1nnc(C)n1N1C(=O)c2ccccc2C1=O`, the 50% inhibitory concentration (IC50) (in assay [1]; in the assay on MKN-45; in the assay with HepG2; in the assay on A549) was greater than 200 µM throughout. The inhibition of growth in the assay on Pyricularia grisea is less than 50%.
With `C=CCSc1nnc(CCC)n1N1C(=O)c2ccccc2C1=O`, the concentration for half-maximal inhibition (IC50) (in assay [1]; in the assay on MKN-45; in the assay with HepG2; with A549) was greater than 200 µM in each case. Further, the inhibition of growth in the assay with Pyricularia grisea was less than 50%.
On to `C#CCSc1nnc(C)n1N1C(=O)c2ccccc2C1=O`, for which the IC50 (in assay [1]; in the assay with MKN-45; with HepG2; with A549) was greater than 200 µM throughout. Also, in the assay with Pyricularia grisea, the inhibition of growth is no less than 60%.
Regarding `C=CCSc1nnc(CC)n1N1C(=O)c2ccccc2C1=O`, the half-inhibitory concentration (IC50) (in assay [1]; with MKN-45; in the assay with HepG2; in the assay with A549) was greater than 200 µM throughout. In addition, the inhibition of growth in the assay with Pyricularia grisea was less than 50%.
For `CCCc1nnc(SC)n1N1C(=O)c2ccccc2C1=O`, the IC50 (in assay [1]; in the assay on MKN-45; in the assay with HepG2; in the assay with A549) was greater than 200 µM each time. For the same molecule, the inhibition of growth in the assay on Pyricularia grisea was less than 50%.
For the molecule `C=CCSc1nnc(-c2cc(OC)c(OC)c(OC)c2)n1N1C(=O)c2ccccc2C1=O`, the IC50 (in assay [1]; in the assay on MKN-45; in the assay with HepG2; in the assay on A549) was greater than 200 µM throughout. Moreover, in the assay with Pyricularia grisea, the inhibition of growth is no less than 60%.
In the case of `CCc1nnc(SCC(=O)c2ccccc2)n1N1C(=O)c2ccccc2C1=O`, the IC50 (in assay [1]; with MKN-45; in the assay with HepG2; with A549) was greater than 200 µM throughout. Moreover, the inhibition of growth with Pyricularia grisea was less than 50%.
Consider `O=c1[nH]cc(F)c(=O)[nH]1` [FLUOROURACIL], for which the IC50 in assay [1] stood at 22.6 µM; in the assay with MKN-45 it was 41.7 µM.
For the molecule `CCCc1nnc(SCC(=O)c2ccccc2)n1N1C(=O)c2ccccc2C1=O`, the IC50 (in assay [1]; with MKN-45; with HepG2; with A549) was greater than 200 µM each time. Further, the inhibition of growth in the assay on Pyricularia grisea was less than 50%.
Consider `CCCc1nnc(SCC(=O)c2ccc(C)cc2)n1N1C(=O)c2ccccc2C1=O`, for which the IC50 (in assay [1]; in the assay with MKN-45; with HepG2; in the assay with A549) was greater than 200 µM each time. In addition, the inhibition of growth in the assay on Pyricularia grisea was no less than 80%.
Regarding `CCCc1nnc(SCc2ccccc2)n1N1C(=O)c2ccccc2C1=O`, the IC50 (in assay [1]; with MKN-45; in the assay on HepG2; with A549) was greater than 200 µM each time. Besides, the inhibition of growth in the assay on Pyricularia grisea is less than 50%.
Consider `COc1cc(-c2nnc(SCc3ccccc3Cl)n2N2C(=O)c3ccccc3C2=O)cc(OC)c1OC`, for which the IC50 (in assay [1]; with MKN-45; in the assay on HepG2; in the assay on A549) was greater than 200 µM in each case. In addition, the inhibition of growth with Pyricularia grisea was less than 50%.
Turning to `Cc1nnc(SCC(=O)c2ccc(Cl)cc2)n1N1C(=O)c2ccccc2C1=O`, the IC50 (in assay [1]; in the assay with MKN-45; in the assay with HepG2; with A549) was greater than 200 µM throughout. Further, the inhibition of growth with Pyricularia grisea is no less than 60%.
On to `Cc1nnc(SCc2ccccc2Cl)n1N1C(=O)c2ccccc2C1=O`, for which the IC50 (in assay [1]; with MKN-45; in the assay on HepG2; with A549) was greater than 200 µM each time. Also, the inhibition of growth in the assay on Pyricularia grisea is no less than 60%.
`COc1cc(-c2nnc(SCC(=O)c3ccc(F)cc3)n2N2C(=O)c3ccccc3C2=O)cc(OC)c1OC`: the IC50 was greater than 200 µM in assay [1], 126 µM in the assay with MKN-45, greater than 200 µM with HepG2 and greater than 200 µM with A549. Besides, the inhibition of growth with Pyricularia grisea was less than 50%.
For the molecule `CCc1nnc(SCc2ccccc2)n1N1C(=O)c2ccccc2C1=O`, the IC50 (in assay [1]; in the assay on MKN-45; in the assay on HepG2; in the assay on A549) was greater than 200 µM throughout. In addition, the inhibition of growth in the assay with Pyricularia grisea was no less than 50%.
For the molecule `CCOC(=O)CSc1nnc(C)n1N1C(=O)c2ccccc2C1=O`, the IC50 (in assay [1]; with MKN-45; with HepG2; with A549) was greater than 200 µM in each case. Moreover, in the assay with Pyricularia grisea, the inhibition of growth is less than 50%.
Take `CC(C)(C)C(=O)C(Oc1ccc(Cl)cc1)n1cncn1` (stereo not drawn) [TRIADIMEFON]: the inhibition of growth in the assay on Pyricularia grisea was no less than 80%.
`CCCc1nnc(SCC(=O)c2ccc(Cl)cc2)n1N1C(=O)c2ccccc2C1=O`: the IC50 (in assay [1]; in the assay on MKN-45; with HepG2; in the assay with A549) was greater than 200 µM in each case. Moreover, in the assay with Pyricularia grisea, the inhibition of growth was less than 50%.
As to `C#CCSc1nnc(-c2cc(OC)c(OC)c(OC)c2)n1N1C(=O)c2ccccc2C1=O`, the IC50 (in assay [1]; in the assay on MKN-45; in the assay with HepG2; in the assay on A549) was greater than 200 µM in each case. In addition, the inhibition of growth in the assay with Pyricularia grisea is less than 50%.
Consider `CCc1nnc(SCC(=O)c2ccc(C)cc2)n1N1C(=O)c2ccccc2C1=O`, for which the IC50 (in assay [1]; with MKN-45; with HepG2; with A549) was greater than 200 µM in each case. Besides, in the assay on Pyricularia grisea, the inhibition of growth was less than 50%.
Regarding `CCCc1nnc(SCc2ccccc2Cl)n1N1C(=O)c2ccccc2C1=O`, the IC50 (in assay [1]; with MKN-45; with HepG2; in the assay on A549) was greater than 200 µM each time. Moreover, the inhibition of growth in the assay on Pyricularia grisea was less than 50%.
Take `CCc1nnc(SC)n1N1C(=O)c2ccccc2C1=O`: the half-maximal inhibitory concentration (IC50) (in assay [1]; in the assay with MKN-45; with HepG2; in the assay with A549) was greater than 200 µM each time. In the assay with Pyricularia grisea, the inhibition of growth is less than 50%.
For the molecule `COc1cc(-c2nnc(SCC(=O)c3ccccc3C)n2N2C(=O)c3ccccc3C2=O)cc(OC)c1OC`, the half-inhibitory concentration (IC50) in assay [1] is greater than 200 µM; with MKN-45 it was greater than 200 µM; with HepG2, greater than 200 µM; in the assay with A549, 144 µM. Further, the inhibition of growth with Pyricularia grisea was less than 50%.
In the case of `COc1cc(-c2nnc(SCC(=O)c3ccc(F)c(F)c3)n2N2C(=O)c3ccccc3C2=O)cc(OC)c1OC`, the 50% inhibitory concentration (IC50) is 163 µM in assay [1], greater than 200 µM in the assay on MKN-45, greater than 200 µM in the assay with HepG2 and greater than 200 µM in the assay with A549. The inhibition of growth in the assay on Pyricularia grisea is less than 50%.
As to `Cc1nnc(SCC(=O)c2ccccc2)n1N1C(=O)c2ccccc2C1=O`, the 50% inhibitory concentration (IC50) (in assay [1]; in the assay on MKN-45; in the assay with HepG2; in the assay with A549) was greater than 200 µM in each case. Moreover, in the assay on Pyricularia grisea, the inhibition of growth is less than 50%.
Turning to `CCOC(=O)CSc1nnc(CC)n1N1C(=O)c2ccccc2C1=O`, the IC50 (in assay [1]; in the assay with MKN-45; in the assay with HepG2; with A549) was greater than 200 µM throughout. Moreover, in the assay on Pyricularia grisea, the inhibition of growth was no less than 50%.
`CCc1nnc(SCC(=O)c2ccc(Cl)cc2)n1N1C(=O)c2ccccc2C1=O`: the IC50 (in assay [1]; with MKN-45; in the assay with HepG2; with A549) was greater than 200 µM each time. Besides, the inhibition of growth in the assay on Pyricularia grisea was less than 50%.
